Bioassay records deposited in PubChem BioAssay by Sanford-Burnham Center for Chemical Genomics.
HKDC1 inh: HKDC1 (human) hexokinase inhibition. Q2TB90. 340,000 tested, 0.16% active. AID 493160. recombinant HKDC1, G6PDH/diaphorase resazurin coupled fluorescence. inhibition, % at 20 µM;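 active = inhibition above about 35% when tested at 20 µM, limit read from the data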;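 also: plate controls were DMSO wells with enzyme for no effect and DMSO wells lacking enzyme for full effect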
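Assay system: recombinant HKDC1 hexokinase; detection: coupled resazurin fluorescence, excitation 525 nm, emission 613 nm; benchmarks: DMSO-plus-enzyme-mix negative control, buffer-substituted positive control; compound dosing: single 20 µM dose; schedule: 90 min at room temperature in dark; also added: glucose plus 1 mM ATP as hexokinase substrates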
PfG6PD inh: PfG6PD (Plasmodium falciparum) enzyme inhibition | PfGluPho enzyme, NADPH resazurin-diaphorase fluorescence | inhibition, % at 20 µM | 350,000 tested, 0.78% active;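 active = inhibition reaching at least a set limit at 20 µM in the primary screen, cut at about 59% in these data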;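 also: 0% = DMSO wells with substrate and 100% = DMSO wells lacking glucose-6-phosphate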
Diaph inh CS: counter-screen for diaphorase-based assays: diaphorase inhibitors and chemical oxidizers. diaphorase resazurin-to-resorufin fluorescence, NADH, 16 min; bacterial (C. kluyveri) enzyme, not human. inhibition, % at 20 µM. 190,000 tested, 0.69% active. AID 1217;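 active = primary screen inhibition at 20 µM above a set limit, cut at about 50% in these data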;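 also: plate controls were DMSO with full reaction for no effect and wells lacking NADH for full effect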
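Assay system – diaphorase enzyme from Clostridium kluyveri · Amount – diaphorase 0.14 U/mL (working solution) · Times – reaction incubation of 16 min at room temperature · Controls – No-NADH positive control and DMSO neutral control · Signal – resorufin fluorescence 544/590 nm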
G6PDH counter: inhibits Leuconostoc G6PDH, flagging false hits in G6PDH-based assays | Purified L. mesenteroides G6PDH, diaphorase/resazurin coupled fluorescence, 45 min | inhibition, % at 5 µM | 200,000 tested, 0.12% active | AID 1020; in the data active = inhibition above about 50%
PfG6PD confirm: confirmation of Plasmodium falciparum G6PD inhibitors. shares compounds with PfG6PD inh. AID 504753. inhibition, % at 20 µM. 2,400 tested, 34% active. recombinant PfGluPho, NADPH-diaphorase-resazurin fluorescence;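 active = inhibition of at least 50% at 20 µM in any single replicate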;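 also: 0% = DMSO with substrate and 100% = DMSO lacking glucose-6-phosphate substrate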
Diaph ctr 10uM: diaphorase inhibition or oxidation at 10 uM NADPH; shares compounds with PfG6PD inh; diaphorase-coupled resazurin reduction, fluorescence, NADPH 10 uM; inhibition, % at 20 µM; 820 tested, 39% active;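 active = average inhibition reaching 50% or more with the compound at 20 µM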;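 also: resorufin red fluorescence formed as diaphorase reduces resazurin using NADPH; 0% = DMSO with enzyme and 100% = DMSO without enzyme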
Diaph ctr 30uM: inhibits diaphorase or oxidizes, flagging false PfG6PD hits; shares compounds with PfG6PD inh; Diaphorase/resazurin coupled assay, resorufin fluorescence, 30 uM NADPH; inhibition, % at 20 µM; 820 tested, 29% active; AID 504863;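 active = inhibition averaging 50% or more, tested at 20 µM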;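 also: 0% = DMSO with enzyme and 100% = DMSO wells lacking diaphorase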
* marks the source's active call; other numbers are inactive results; x = no result shown. The list is not random: actives were taken first. Their share in the collection is about 1.3%.

SMILES | HKDC1 inh | PfG6PD inh | Diaph inh CS | G6PDH counter | PfG6PD confirm | others
COCCn1c(-c2ccc(OC)cc2)nc2ccccc21 | -2 | 10 | 3 | 0 | x
Cc1c(C(=O)Nc2ccncc2)sc2nc(-c3ccc(F)cc3)cn12 | 8 | 84* | 17 | -45 | 10
CC1(O)CC(C)(C)C(C#N)C(=O)N1 (configuration not stated) | -7 | 10 | x | x | x
Cc1c(C(=O)N2CCC[C@H]2CO)oc2c(F)cccc12 | -5 | -16 | x | x | x
O=C(Sc1n[nH]c(=O)[nH]c1=O)c1ccccc1 | 1 | 111* | x | x | 93* | Diaph ctr 10uM=-8;Diaph ctr 30uM=-9
COC(=O)CCCC1=CC2=CC(=O)C(C)(OC(=O)c3cccs3)C(=O)C2=CN1Cc1ccc2c(c1)OCO2 (configuration not stated) | 23 | 43 | x | x | x
Cc1cc(C)c2c(=O)n(CC(=O)Nc3cccc(Cl)c3C)sc2n1 | -1 | 106* | x | x | 85* | Diaph ctr 10uM=-13;Diaph ctr 30uM=-4
Cc1cc(S(=O)(=O)ON2C(=O)c3ccccc3C2=O)ccc1F | 4 | 65* | x | x | 6
O=C(CSc1nnc2c(n1)[nH]c1ccccc12)Nc1cccc(S(=O)(=O)N2CCOCC2)c1 | 8 | 62* | x | x | 16
CCSc1nnc(Nc2ccccc2)s1 | -5 | -5 | 30 | 3 | x
CCCCCCCCSC1=CC(=O)C(OC)=C(OC)C1=O | x | 125* | x | x | 86* | Diaph ctr 10uM=67*;Diaph ctr 30uM=39
O=C(CSc1nnc2c(n1)[nH]c1ccccc12)Nc1ccc2c(c1)OCO2 | -5 | 64* | 12 | -3 | 0
N#Cc1c(N)n(-c2ccc(N)cc2)c2nc3ccccc3nc12 | 6 | -15 | x | x | x
Cc1c(Cc2ccc3c(c2)OCO3)sc(NC(=O)C2CC2)c1C(N)=O | -5 | 70* | x | x | 34
Cc1ccc(C(=O)Nc2nnc(S(=O)(=O)N3CCOCC3)s2)cc1 | -4 | 101* | x | x | 62* | Diaph ctr 10uM=52*;Diaph ctr 30uM=51*
CC(C)n1cnc2c(NCc3ccccc3)cc(N[C@H](C)CO)cc21 | 20 | 67* | x | x | 37
CC1=C(Nc2ccc(C(=O)O)cc2)C(=O)c2ccccc2C1=O | 16 | -19 | x | x | x
Cc1ccc(C(=O)C(C)OC(=O)C2CCN(c3ccc(C(F)(F)F)cn3)CC2)cc1 (configuration not stated) | 4 | 23 | x | x | x
CCC(C)Sc1ccc([C@H]2N[C@@](C)(C(=O)OC)[C@H]3C(=O)N(C)C(=O)[C@@H]23)cc1 (some centres not stated) | -5 | 7 | x | x | x
COC(=O)c1cccc(N2CCCC2=O)c1 | -5 | -13 | x | x | x
CCOc1ccc(C(=O)CCC(=O)N2CCN(c3ccc(O)cc3)CC2)cc1 | -3 | 67* | x | x | 3
Cc1ccsc1/C=N/NC(=O)c1nnn(-c2nonc2N)c1-c1ccccc1 | -5 | 29 | x | x | x
Cc1ccc(OCCC(=O)Nc2cc(S(=O)(=O)N3CCOCC3)ccc2N2CCCC2)cc1 | -3 | -1 | x | x | x
O=C1COc2ccc(S(=O)(=O)N3CCN(c4ccccc4F)CC3)cc2N1 | -3 | 5 | x | x | x
COc1ccc(/C=N/NC(=O)CCCOc2ccc(Cl)cc2Cl)cc1 | 15 | 19 | 24 | -2 | x
SMILES | HKDC1 inh | PfG6PD inh | Diaph inh CS | G6PDH counter | PfG6PD confirm | others
CCn1c(/C=C/c2ccccc2)nc2ccccc21 | -4 | 56 | -4 | 4 | x
CCOC(=O)C1=C(CSc2nc(-c3ccncc3)ccc2C#N)OC(N)=C(C#N)C1c1ccc(OC)cc1 (configuration not stated) | 11 | 59* | 14 | 9 | 10
COc1ccc([N+](=O)[O-])cc1COc1cc(C)cc2oc(=O)cc(-c3ccccc3)c12 | 5 | 86* | 10 | 4 | 28
COc1ccc2c(c1)-c1ccccc1S(=O)(=O)N(C)C2 | -2 | 51 | x | x | x
CCOc1ccccc1OCC(=O)Nc1ccc(N2CCOCC2)cc1N1CCOCC1 | -2 | 9 | x | x | x
CCC1CCc2sc(C(=O)OCC(=O)N(CCOC)c3c(N)n(Cc4ccccc4)c(=O)[nH]c3=O)cc2C1 (configuration not stated) | 0 | -8 | x | x | x
COc1ccc(CCCC(=O)N/N=C/c2ccc(C)cc2)cc1 | 1 | 33 | 5 | 2 | x
S=C(N/N=C/c1ccc2ncccc2c1)Nc1cccnc1 | -6 | 69* | 18 | -1 | 9
O=C(Nc1cccc(S(=O)(=O)Nc2ccccc2F)c1)c1ccc2ccccc2n1 | -20 | 76* | 26 | 2 | 49
